Results from ChEMBL document CHEMBL1130288, “(3R)-N-(1-(tert-butylcarbonylmethyl)-2,3-dihydro-2-oxo-5-(2-pyridyl)-1H-1,4-benzodiazepin-3-yl)-N'-(3-(methylamino)phenyl)urea (YF476): a potent and orally active gastrin/CCK-B antagonist” (J Med Chem, 1997).

Assays:
[1] = biological target: T1, Gastrin/cholecystokinin type B receptor (Rattus norvegicus, UniProt P30553); test: Inhibitory concentration against radioligand [125I]CCK-8 binding to gastrin/Cholecystokinin type B receptor from rat brain
T1 sequence (P30553 whole entry): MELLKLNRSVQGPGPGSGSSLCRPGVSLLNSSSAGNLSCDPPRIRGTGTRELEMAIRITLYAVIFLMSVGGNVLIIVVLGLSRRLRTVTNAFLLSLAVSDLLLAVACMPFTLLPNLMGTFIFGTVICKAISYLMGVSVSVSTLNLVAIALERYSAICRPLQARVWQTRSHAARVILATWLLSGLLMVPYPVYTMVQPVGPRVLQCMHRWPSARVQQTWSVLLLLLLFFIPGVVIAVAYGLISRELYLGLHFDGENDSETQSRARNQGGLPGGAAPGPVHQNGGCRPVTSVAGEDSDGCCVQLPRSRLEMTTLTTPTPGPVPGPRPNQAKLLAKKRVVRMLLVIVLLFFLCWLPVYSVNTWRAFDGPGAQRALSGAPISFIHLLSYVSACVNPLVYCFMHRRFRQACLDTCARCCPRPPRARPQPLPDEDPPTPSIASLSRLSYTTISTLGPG
In short: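 SD rat whole-brain membranes prepared by sucrose homogenisation, differential centrifugation and Triton X-100 wash. Incubated 120 min at 25 °C with [125I]BH-CCK-8 and compound (in DMSO) in 10 mM HEPES pH 6.5 with NaCl, MgCl2, EDTA, bacitracin. Filtration, γ-counting. Nonspecific binding with […] CCK-8. IC50 is the concentration giving 50% inhibition of specific binding.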

[2] = biological target: T2, Cholecystokinin receptor type A (Rattus norvegicus, UniProt P30551); test: Inhibitory concentration against radioligand [3 H]L-364,718 binding to gastrin/Cholecystokinin type A receptor from rat pancreas
T2 sequence (P30551 whole entry): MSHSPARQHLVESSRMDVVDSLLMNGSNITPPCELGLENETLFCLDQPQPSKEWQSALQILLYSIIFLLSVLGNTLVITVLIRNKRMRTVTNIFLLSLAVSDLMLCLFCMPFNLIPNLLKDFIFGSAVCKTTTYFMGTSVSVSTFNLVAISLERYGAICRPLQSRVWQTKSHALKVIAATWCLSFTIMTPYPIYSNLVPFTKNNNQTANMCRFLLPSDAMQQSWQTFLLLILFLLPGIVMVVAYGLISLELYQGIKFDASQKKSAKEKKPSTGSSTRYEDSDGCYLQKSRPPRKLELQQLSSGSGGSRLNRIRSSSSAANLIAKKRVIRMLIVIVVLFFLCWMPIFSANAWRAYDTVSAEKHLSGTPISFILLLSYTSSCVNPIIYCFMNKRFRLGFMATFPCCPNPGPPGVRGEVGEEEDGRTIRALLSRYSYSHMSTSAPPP
In short: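 Rat pancreas membranes in 50 mM Tris-HCl pH 7.7 containing BSA, MgCl2, bacitracin and DTT. Incubated 30 min at 37 °C with [3H]L-364,718 and compound (in DMSO). Filtration, scintillation counting. Nonspecific binding with […] L-364,718. IC50 is the concentration inhibiting specific binding by 50%.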

Canis familiaris [3] = test: Compound at an peroral dose of 3 uM/Kg was tested for the inhibition of pentagastrin-induced gastric acid secretion in heidenhain pouch dogs; type: functional, Canis lupus familiaris, Stomach
In short: (§1)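 Male beagle dogs with Heidenhain pouch, food withheld 18 h (water free). Pentagastrin 8 µmol/kg/h infused via femoral vein from 3 h before until 6 h after oral dosing. Gastric juice collected every 15 min; acidity by automatic titration with 0.05 N NaOH to pH 7.0. Inhibition relative to values just before dosing.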

[4] = biological target: Cholecystokinin receptor (Rattus norvegicus) (UniProt P30551+P30553); test: Ratio of inhibitory concentration; CCK-A receptor to CCK-B receptor; type: protein assay
Rattus norvegicus [5] = test: Inhibition of pentagastrin-induced gastric acid secretion in anathesized rats at 0.03 uM/Kg upon intravenous administration; type: functional, Stomach
In short: (§2)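 Anesthetized rats, pylorus-ligated with duodenal cannula. Stomach perfused with saline (pH 7.0) at 3 mL/min. Acid output by continuous pH-stat titration with 25 mM NaOH to pH 7.0, per 10 min. Pentagastrin infused iv via femoral vein. Compound in polyethylene glycol 300 given iv 1 h after pentagastrin start. ED50 is the dose reducing acid to 50% of maximum.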

Rattus norvegicus [6] = test: Inhibition of pentagastrin-induced gastric acid secretion in anathesized rats at 0.1 uM/Kg upon intravenous administration; type: functional, Stomach; in short: as §2
Canis familiaris [7] = test: Concentration required to inhibit pentagastrin-induced gastric acid secretion in heidenhain pouch dogs upon intravenous administration; type: functional; details: Canis lupus familiaris, Stomach
In short: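 Male beagle dogs with Heidenhain pouch, fasted 18 h with water allowed. Pentagastrin infused at 8 µmol/kg/h through femoral vein. Compound dissolved in DMF and given iv 3 h after infusion start. Juice collected every 15 min, volume measured, acidity titrated with 0.05 N NaOH to pH 7.0.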

Canis familiaris [8] = test: Concentration required to inhibit pentagastrin-induced gastric acid secretion in heidenhain pouch dogs upon peroral administration; type: functional; details: Canis lupus familiaris, Stomach, po; in short: as §1
Canis familiaris [9] = test: Compound at an peroral dose of 1 umol/kg was tested for the inhibition of pentagastrin-induced gastric acid secretion in heidenhain pouch dogs; type: functional; details: Canis lupus familiaris, Stomach, po; in short: as §1
Rattus norvegicus [10] = test: Inhibition of pentagastrin-induced gastric acid secretion in anathesized rats upon intravenous administration; type: functional; details: Stomach; in short: as §2
Rattus norvegicus [11] = test: Inhibition of pentagastrin-induced gastric acid secretion in Dawley rats following intravenous administration; type: functional; details: Stomach; in short: as §2
Canis familiaris [12] = test: Compound at an peroral dose of 0.03 uM/Kg was tested for the inhibition of pentagastrin-induced gastric acid secretion in heidenhain pouch dogs; type: functional, Canis lupus familiaris, Stomach; in short: as §1
Canis familiaris [13] = test: Compound at an peroral dose of 0.1 uM/Kg was tested for the inhibition of pentagastrin-induced gastric acid secretion in heidenhain pouch dogs; type: functional, Canis lupus familiaris, Stomach; in short: as §1
Canis familiaris [14] = test: Compound at an peroral dose of 0.3 uM/Kg was tested for the inhibition of pentagastrin-induced gastric acid secretion in heidenhain pouch dogs; type: functional, Canis lupus familiaris, Stomach; in short: as §1

SMILES	IC50 [1] [nM]	IC50 [2] [nM]	Ratio [4]	Inhibition (Rattus norvegicus [6]) [%]	also measured
Cc1cccc(NC(=O)N[C@@H]2N=C(c3ccccc3)c3ccccc3N(CC(=O)C(C)(C)C)C2=O)c1	0.52	111	213	–	Inhibition (Canis familiaris [3]): 53%; Inhibition (Rattus norvegicus [5]): 77%
CC(C)(C)C(=O)CN1C(=O)[C@H](NC(=O)Nc2cccc(N3CCCC3)c2)N=C(c2ccccn2)c2ccccc21	0.11	253	2300	75	–
Cc1cccc(NC(=O)N[C@@H]2N=C(c3ccccc3)c3ccccc3N(CC(=O)c3ccccc3C)C2=O)c1	–	–	1330	–	ED50 (Canis familiaris [7]): 0.026 µmol/kg; ED50 (Canis familiaris [8]): 1.9 µmol/kg; inhibition in vivo at 1 µmol/kg (Canis familiaris [9]): 26%; Inhibition (Canis familiaris [3]): 72%; ED50 (Rattus norvegicus [10]): 0.0083 µmol/kg
CC(C)(C)C(=O)CN1C(=O)[C@H](NC(=O)Nc2cccc(N)c2)N=C(c2ccccn2)c2ccccc21	0.43	1820	4230	62	–
CC(C)(C)C(=O)CN1C(=O)C(NC(=O)Nc2cccc(NC=O)c2)N=C(c2ccccc2)c2ccccc21 (configuration not stated)	0.59	561	951	74	–
CNc1cccc(NC(=O)N[C@@H]2N=C(c3ccccc3)c3ccccc3N(CC(=O)C(C)(C)C)C2=O)c1	–	–	1090	80	–
CC(C)(C)C(=O)CN1C(=O)C(NC(=O)Nc2cccc(C#N)c2)N=C(c2ccccc2)c2ccccc21 (configuration not stated)	1.29	700	542	65	–
CCN(CC)c1cccc(NC(=O)N[C@@H]2N=C(c3ccccc3)c3ccccc3N(CC(=O)C(C)(C)C)C2=O)c1	0.14	558	3990	82	–
CC(C)(C)C(=O)CN1C(=O)C(NC(=O)Nc2cccc([N+](=O)[O-])c2)N=C(c2ccccc2)c2ccccc21 (configuration not stated)	0.16	589	3680	76	–
CN(C)c1cccc(NC(=O)N[C@@H]2N=C(c3ccccc3)c3ccccc3N(CC(=O)C(C)(C)C)C2=O)c1	0.21	89	423	65	Inhibition (Canis familiaris [3]): 99%; ED50 (Rattus norvegicus [11]): 0.012 µmol/kg
CC(C)(C)C(=O)CN1C(=O)[C@H](NC(=O)Nc2cccc(N3CCCCC3)c2)N=C(c2ccccn2)c2ccccc21	0.84	944	1120	55	–
CN(C)c1cccc(NC(=O)N[C@@H]2N=C(c3ccccn3)c3ccccc3N(CC(=O)C(C)(C)C)C2=O)c1	–	–	565	–	ED50 (Canis familiaris [7]): 0.014 µmol/kg; Inhibition (Canis familiaris [12]): 77%; Inhibition (Canis familiaris [13]): 98%; ED50 (Rattus norvegicus [11]): 0.011 µmol/kg; Inhibition (Rattus norvegicus [5]): 65%
CCN(CC)c1cccc(NC(=O)N[C@@H]2N=C(c3ccccn3)c3ccccc3N(CC(=O)C(C)(C)C)C2=O)c1	0.11	301	2740	74	–
CC(C)(C)C(=O)CN1C(=O)[C@H](NC(=O)Nc2cccc(N)c2)N=C(c2ccccc2)c2ccccc21	–	–	1910	75	–
CNc1cccc(NC(=O)N[C@@H]2N=C(c3ccccn3)c3ccccc3N(CC(=O)C(C)(C)C)C2=O)c1 [NETAZEPIDE]	–	–	5020	87	ED50 (Canis familiaris [7]): 0.018 µmol/kg; ED50 (Canis familiaris [8]): 0.021 µmol/kg; Inhibition (Canis familiaris [12]): 65%; Inhibition (Canis familiaris [13]): 100%; ED50 (Rattus norvegicus [11]): 0.008 µmol/kg
CN(C)c1cccc(NC(=O)N[C@H]2N=C(c3ccccn3)c3ccccc3N(CC(=O)C(C)(C)C)C2=O)c1	1.26	572	454	–	–
Cc1cccc(NC(=O)N[C@@H]2N=C(c3ccccn3)c3ccccc3N(CC(=O)C(C)(C)C)C2=O)c1	–	470	1070	78	Inhibition (Canis familiaris [14]): 7%; Inhibition (Canis familiaris [3]): 97%
CC(C)(C)C(=O)CN1C(=O)[C@H](NC(=O)Nc2cccc(N3CCCC3)c2)N=C(c2ccccc2)c2ccccc21	0.17	157	923	79	–
CC(C)(C)C(=O)CN1C(=O)C(NC(=O)Nc2cccc(C(=O)O)c2)N=C(c2ccccc2)c2ccccc21 (configuration not stated)	3.29	2060	626	56	–
